From ChEMBL document CHEMBL4130483, “Leishmanicidal and cytotoxic activity of hederagenin-bistriazolyl derivatives” (Eur J Med Chem, 2017)
Activity calls are given as the source filed them.

Assays:
Leishmania infantum [1] = assay: Antileishmanial activity against Leishmania infantum MHOM/BR/70/BH46 intracellular amastigotes infected in canine DH82 cells assessed as as inhibition of cell growth incubated for 48 hrs by ELISA method; format: functional, organism-based; conditions: MHOM/BR/70/BH46, DH82, 48 h
How it was run: (§1)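 L. infantum BH46 intracellular amastigotes. Phase II testing at 0.1, 1.0, 10 and 100 μM. IC50 is the concentration inhibiting in vitro growth by 50%, taken from dose-response curves (log concentration vs inhibition) run in four replicates. Potassium antimonyl tartrate trihydrate served as positive control.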

FaDu = assay: Cytotoxicity against human FADU cells assessed as reduction in cell viability incubated fro 96 hrs by SRB assay; format: functional, cell-based
A-375 = assay: Cytotoxicity against human A375 cells assessed as reduction in cell viability incubated fro 96 hrs by SRB assay; format: functional, cell-based; conditions: A-375, 96 h
How it was run: (§2)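 Sulforhodamine B photometric assay after 96 h treatment. Monolayers were grown in RPMI 1640 with L-glutamine, 10% heat-inactivated FBS and penicillin/streptomycin at 37 °C in humidified 5% CO2. Cut-off was 30 μM, or 60 μM for the parent. EC50 was averaged from at least three independent experiments, each in four replicates. Betulinic acid was the positive standard.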

[2] = Cytotoxicity in human HepG2 cells assessed as reduction in cell viability incubated for 48 hrs by MTT assay; format: cell-based
How it was run: (§3)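 MTT colorimetric assay with microscopic monitoring. CC50 is the concentration cytotoxic to 50% of BGM or HepG2 cells. Potassium antimonyl tartrate trihydrate was the positive control.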

Leishmania infantum [3] = assay: Antileishmanial activity against Leishmania infantum MHOM/BR/70/BH46 intracellular amastigotes infected in canine DH82 cells assessed as as inhibition of cell growth at 1000 uM incubated for 48 hrs by ELISA method; format: functional; conditions: MHOM/BR/70/BH46, DH82, 48 h, read-out: GI
[4] = Ratio of selectivity index of test compound to potassium antimonyl tartrate by measuring ratio of CC50 for dog DH82 cells to IC50 for antileishmanial activity against Leishmania infantum MHOM/BR/70/BH46 intracellular amastigotes infected in canine DH82 cells; format: toxicity, cell-based
A2780 [5] = assay: Cytotoxicity against human A2780 cells assessed as reduction in cell viability incubated fro 96 hrs by SRB assay; format: functional, cell-based; conditions: A2780, 96 h; how it was run: as §2
[6] = Ratio of selectivity index of test compound to hederagenin by measuring ratio of CC50 for dog DH82 cells to IC50 for antileishmanial activity against Leishmania infantum MHOM/BR/70/BH46 intracellular amastigotes infected in canine DH82 cells; format: toxicity, cell-based
[7] = Cytotoxicity in African green monkey BGM cells assessed as reduction in cell viability incubated for 48 hrs by MTT assay; format: cell-based; conditions: chlorocebus aethiops; how it was run: as §3
HT-29 [8] = assay: Cytotoxicity against human HT-29 cells assessed as reduction in cell viability incubated fro 96 hrs by SRB assay; format: functional, cell-based; conditions: HT-29, 96 h; how it was run: as §2
[9] = Cytotoxicity in dog DH82 cells assessed as reduction in cell viability incubated for 48 hrs by MTT assay; format: cell-based, Canis lupus familiaris
How it was run: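 DH82 canine macrophage viability was monitored microscopically and by MTT colorimetric assay. CC50 is the concentration cytotoxic to 50% of DH82 cells. Potassium antimonyl tartrate trihydrate was the positive control.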

SW-1736 = assay: Cytotoxicity against human SW1736 cells assessed as reduction in cell viability incubated fro 96 hrs by SRB assay; format: functional, cell-based; conditions: SW-1736, 96 h; how it was run: as §2
[10] = Selectivity index, ratio of CC50 for dog DH82 cells to IC50 for antileishmanial activity against Leishmania infantum MHOM/BR/70/BH46 intracellular amastigotes infected in canine DH82 cells; format: toxicity, cell-based; conditions: read-out: Ratio CC50/IC50
How it was run: (§4)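 SI = CC50 in DH82 macrophages (MTT) divided by IC50 against intracellular L. infantum BH46 amastigotes.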

[11] = Selectivity index, ratio of CC50 for African green monkey BGM cells to IC50 for antileishmanial activity against Leishmania infantum MHOM/BR/70/BH46 intracellular amastigotes infected in canine DH82 cells; format: toxicity, cell-based; conditions: read-out: Ratio CC50/IC50
How it was run: (§5)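 SI = CC50 in BGM or HepG2 cells (MTT) divided by the intracellular amastigote IC50.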

[12] = Selectivity index, ratio of CC50 for human HepG2 cells to IC50 for antileishmanial activity against Leishmania infantum MHOM/BR/70/BH46 intracellular amastigotes infected in canine DH82 cells; format: toxicity, cell-based; conditions: read-out: Ratio CC50/IC50; how it was run: as §5
Leishmania infantum [13] = assay: Antileishmanial activity against Leishmania infantum MHOM/BR/70/BH46 intracellular amastigotes infected in canine DH82 cells assessed as as inhibition of cell growth; format: functional, organism-based; conditions: MHOM/BR/70/BH46, DH82; how it was run: as §1
[14] = Selectivity index, ratio of CC50 for dog DH82 cells to IC50 for Leishmania infantum MHOM/BR/70/BH46 intracellular amastigotes infected in canine DH82 cells; format: toxicity, cell-based; how it was run: as §4
HT-29 [15] = assay: Induction of cell morphology changes in human HT-29 cells at 15 uM incubated for 24 hrs by AO/PI staining based fluorescence microscopy; format: functional
How it was run: (§6)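 HT29 cells were treated for 24 h, then stained with acridine orange and propidium iodide. Morphology and membrane permeability were assessed by fluorescence microscopy against an untreated control.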

HT-29 [16] = assay: Induction of cell membrane permeability changes in human HT-29 cells at 15 uM incubated for 24 hrs by AO/PI staining based fluorescence microscopy; format: functional; how it was run: as §6
8505C = assay: Cytotoxicity against human 8505C cells; format: functional, cell-based
HT-29 [17] = assay: Cytotoxicity against human HT-29 cells; format: functional, cell-based
A2780 [18] = assay: Cytotoxicity against human A2780 cells; format: functional, cell-based
MCF7 = assay: Cytotoxicity against human MCF7 cells; format: functional, cell-based
518A2 = assay: Cytotoxicity against human 518A2 cells; format: functional, cell-based
A549 = assay: Cytotoxicity against human A549 cells; format: functional, cell-based
Leishmania infantum [19] = assay: Antiparasitic activity against Leishmania infantum; format: functional, organism-based

In the case of `Cc1ccc(C(=O)Cn2cc(COC[C@@]3(C)[C@@H]4CC[C@]5(C)[C@H](CC=C6[C@@H]7CC(C)(C)CC[C@]7(C(=O)OCc7cn(CC(=O)c8ccc(C)cc8)nn7)CC[C@]65C)[C@@]4(C)CC[C@@H]3O)nn2)cc1`, the IC50 (Leishmania infantum [1]) is reported as 7.4 µM, the EC50 (FaDu) is reported as over 30 µM and the EC50 (A-375) is reported as over 30 µM. For the same compound, the CC50 at 48 h [2] was over 1000 µM, the inhibition of growth at 1000 µM (Leishmania infantum [3]) was 63.7% and the Ratio [4] was 10. The EC50 (A2780 [5]) was over 30 µM, the Ratio [6] was 14 and the CC50 at 48 h [7] was over 1000 µM. For the same compound, the EC50 (HT-29 [8]) was over 30 µM, the CC50 at 48 h [9] was over 1000 µM and the EC50 (SW-1736) was over 30 µM. The selectivity ratio [10] was over 135, the selectivity ratio [11] was over 135 and the selectivity ratio [12] was over 135.

With `CC1(C)CC[C@]2(C(=O)OCc3cn(Cc4ccccc4F)nn3)CC[C@]3(C)C(=CC[C@@H]4[C@@]5(C)CC[C@H](O)[C@@](C)(COCc6cn(Cc7ccccc7F)nn6)[C@@H]5CC[C@]43C)[C@@H]2C1` the IC50 (Leishmania infantum [13]) was 5.6 µM, the IC50 (Leishmania infantum [1]) was 5.6 µM and the EC50 (FaDu) was over 30 µM. For the same compound, the EC50 (A-375) was 28.5 µM, the CC50 at 48 h [2] was over 1000 µM and the inhibition of growth at 1000 µM (Leishmania infantum [3]) was 65%. The Ratio [4] was 1780, the EC50 (A2780 [5]) was 21.6 µM and the Ratio [6] was 8. The CC50 at 48 h [7] was over 1000 µM, the EC50 (HT-29 [8]) was 16.3 µM and the CC50 at 48 h [9] was over 1000 µM. It also gave an EC50 (SW-1736) of over 30 µM, a selectivity ratio [14] of over 178 and a selectivity ratio [10] of over 178. The selectivity ratio [11] was over 178 and the selectivity ratio [12] was over 178.

`CC1(C)CC[C@]2(C(=O)OCc3cn(CC(=O)c4ccc(C#N)cc4)nn3)CC[C@]3(C)C(=CC[C@@H]4[C@@]5(C)CC[C@H](O)[C@@](C)(COCc6cn(CC(=O)c7ccc(C#N)cc7)nn6)[C@@H]5CC[C@]43C)[C@@H]2C1` gave an EC50 (FaDu) of 12.1 µM, an EC50 (A-375) of 10.6 µM and an inhibition of growth at 1000 µM (Leishmania infantum [3]) of 8.8%. The EC50 (A2780 [5]) was 11.2 µM, the Activity (HT-29 [15]) was “inactive” and the Activity (HT-29 [16]) was “inactive”. The EC50 (HT-29 [8]) was 7.4 µM and the EC50 (SW-1736) was 11.9 µM.

`CC1(C)CC[C@]2(C(=O)OCc3cn(Cc4cccc([N+](=O)[O-])c4)nn3)CC[C@]3(C)C(=CC[C@@H]4[C@@]5(C)CC[C@H](O)[C@@](C)(CO)[C@@H]5CC[C@]43C)[C@@H]2C1` gave an EC50 (8505C) of 3 to 4.1 µM, an EC50 (HT-29 [17]) of 3 to 4.1 µM and an EC50 (A2780 [18]) of 3 to 4.1 µM. The EC50 (MCF7) was 3 to 4.1 µM, the EC50 (518A2) was 3 to 4.1 µM and the EC50 (A549) was 3 to 4.1 µM.

Work on `CC1(C)CC[C@]2(C(=O)OCc3cn(Cc4ccc(F)cc4F)nn3)CC[C@]3(C)C(=CC[C@@H]4[C@@]5(C)CC[C@H](O)[C@@](C)(COCc6cn(Cc7ccc(F)cc7F)nn6)[C@@H]5CC[C@]43C)[C@@H]2C1` yielded an IC50 (Leishmania infantum [1]) of 155 µM, an EC50 (FaDu) of over 30 µM and an EC50 (A-375) of over 30 µM. The CC50 at 48 h [2] was 105 µM, the inhibition of growth at 1000 µM (Leishmania infantum [3]) was 52.4% and the EC50 (A2780 [5]) was over 30 µM. It also gave a CC50 at 48 h [7] of 99.7 µM, an EC50 (HT-29 [8]) of over 30 µM and a CC50 at 48 h [9] of 140 µM. For the same compound, the EC50 (SW-1736) was over 30 µM, the selectivity ratio [10] was 0.9 and the selectivity ratio [11] was 0.6. For the same compound, the selectivity ratio [12] was 0.7.

For `CC1(C)CC[C@]2(C(=O)OCc3cn(Cc4cccc(Cl)c4)nn3)CC[C@]3(C)C(=CC[C@@H]4[C@@]5(C)CC[C@H](O)[C@@](C)(CO)[C@@H]5CC[C@]43C)[C@@H]2C1`, the EC50 (8505C) was 3 to 4.1 µM, the EC50 (HT-29 [17]) was 3 to 4.1 µM and the EC50 (A2780 [18]) was 3 to 4.1 µM. It also gave an EC50 (MCF7) of 3 to 4.1 µM, an EC50 (518A2) of 3 to 4.1 µM and an EC50 (A549) of 3 to 4.1 µM.

In the case of `CC1(C)CC[C@]2(C(=O)OCc3cn(Cc4cccc(Br)c4)nn3)CC[C@]3(C)C(=CC[C@@H]4[C@@]5(C)CC[C@H](O)[C@@](C)(CO)[C@@H]5CC[C@]43C)[C@@H]2C1`, the EC50 (8505C) is reported as 3 to 4.1 µM, the EC50 (HT-29 [17]) is reported as 3 to 4.1 µM and the EC50 (A2780 [18]) is reported as 3 to 4.1 µM. For the same compound, the IC50 (Leishmania infantum [19]) was 32 to 34 µM, the EC50 (MCF7) was 3 to 4.1 µM and the EC50 (518A2) was 3 to 4.1 µM. The EC50 (A549) was 3 to 4.1 µM.
